Data set [1] is described as follows: Fluorescence property of compound in HEPES buffer at pH 7.4 assessed as quantum yield at 1.5 mM under irradiation with 365 nm light by UV-Visible spectra analysis. Format: physicochemical. The conditions noted are these: pH 7.4, 1500 µM.
A short description of data set [2]: Fluorescence property of compound in HEPES buffer at pH 7.4 assessed as quantum yield at 1.5 mM under irradiation with 440 nm light by UV-Visible spectra analysis. Format: physicochemical. The conditions noted are these: pH 7.4, 1500 µM.
The nature of data set [3]: In vivo inhibition of HCN4 in Zebrafish larvae assessed as reduction in heart rate at 1 mM administered at 48 hpf along with 0.5 mW/mm2 of UV light irradiation exposure at 365 nm measured upto 60 mins (reference value: 84 +/- 1 %). Format: functional, Danio rerio.
The nature of data set [4]: In vivo inhibition of HCN4 in Zebrafish larvae assessed as reduction in heart rate at 1 mM administered at 48 hpf along with 2 mW/mm2 of blue light irradiation exposure at 436 nm measured upto 60 mins (reference value: 80 +/- 1 %). Format: functional, Danio rerio.
The test system of the next data set is HEK-293T. Nature of the data set: Cytotoxicity against human HEK-293T cells assessed as reduction in cell viability at 100 uM incubated upto 48 hrs by live/dead TM red staining based fluorescent microscopic analysis. Format: toxicity. In short, it runs like this: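 HEK293T cells in DMEM high-glucose with 10% FBS and 1% PenStrep, treated at 80-90% confluency with 100 μM compound added to growth medium; untreated and 0.5% DMSO controls, heat-killed (60 °C, 20 min) positive control. After 8, 16, 24 or 48 h, cells detached, stained with LIVE-DEAD NearIF in PBS, imaged at 640 nm excitation; dead cells counted in three random quadrants per triplicate.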

Data set [5] in a line: Drug accumulation in human HEK-293T cells transfected with RFP-fused human HCN1 assessed as increase in fluorescent signal at 30 uM measured for 25 mins by fluorescent microscopic analysis. Type of data set: ADME, cell-based. In short, it runs like this:
(§1)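 HEK293T cells incubated with 30 μM compound in buffer for 15 min, or perfused for 5 min. Intracellular autofluorescence (excitation 405 nm, emission 518 nm) imaged by fluorescence microscopy, with images taken during 10 min of washout.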

The nature of data set [6]: Fluorescence property of compound in HEPES buffer at pH 7.4 assessed as quantum yield at 1.5 mM under irradiation with 395 nm light by UV-Visible spectra analysis. Format: physicochemical. The note with it: pH 7.4, 1500 µM.
A short description of data set [7]: Solubility of compound in HEPES buffer at pH 7.4 by UV-Visible spectra analysis. Type of data set: physicochemical.
Data set [8] is described as follows: Drug accumulation in human HEK-293T cells transfected with RFP-fused human HCN1 assessed as increase in fluorescent signal at 30 uM incubated for 15 mins by fluorescent microscopic analysis. Format: ADME, cell-based. The conditions noted are these: 0.25 h. In short, it runs like this:
as §1

Data set [9] in a line: Stability in human plasma at 40 mM incubated upto 24 hrs by UV-HPLC analysis. The note with it: 1000 µM, in the assay text read “1 mM” for “40 mM”. Type of data set: ADME, cell-free. The essentials: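 A 40 mM stock was added to human plasma (10 into 390 parts) and incubated at 37 °C for 24 h, in duplicate. At time points, aliquots were quenched in 3 volumes of cold acetonitrile, centrifuged at 4 °C for 10 min, filtered and analysed by HPLC-UV (C18, TFA water/acetonitrile gradient, detection at 280 nm).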

In data set [10] the test system is Neuron. Nature of the data set: Inhibition of HCN in mouse brain neuron assessed as reduction of hyperpolarization-activated current (Ih) at 30 uM at holding potential of -70 to -120 mV with UV light irradiation at 365 nm by whole cell patch clamp electrophysiology. Type of data set: tissue-based. In short, it runs like this: (§2)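 Dendritic whole-cell recordings on L5 neurons of medial prefrontal cortex in acute slices from male mice (2-3 months), aCSF at 32-34 °C with D-APV, DNQX, CGP and gabazine. Ih evoked by steps to -120 mV (1.8 s) then +5 mV (0.15 s) from -70 mV holding. Compound bath-perfused at 30 or 100 μM with 365 nm illumination of the slice (23.5 mW); steady-state current compared before and at full effect; paired t-test.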
On the technique in general: The patch-clamp technique gives a direct electrical read-out from membranes.

The target in data set [11] is T1, Potassium/sodium hyperpolarization-activated cyclic nucleotide-gated channel 1 (Homo sapiens) (UniProt O60741).
T1 sequence (whole entry): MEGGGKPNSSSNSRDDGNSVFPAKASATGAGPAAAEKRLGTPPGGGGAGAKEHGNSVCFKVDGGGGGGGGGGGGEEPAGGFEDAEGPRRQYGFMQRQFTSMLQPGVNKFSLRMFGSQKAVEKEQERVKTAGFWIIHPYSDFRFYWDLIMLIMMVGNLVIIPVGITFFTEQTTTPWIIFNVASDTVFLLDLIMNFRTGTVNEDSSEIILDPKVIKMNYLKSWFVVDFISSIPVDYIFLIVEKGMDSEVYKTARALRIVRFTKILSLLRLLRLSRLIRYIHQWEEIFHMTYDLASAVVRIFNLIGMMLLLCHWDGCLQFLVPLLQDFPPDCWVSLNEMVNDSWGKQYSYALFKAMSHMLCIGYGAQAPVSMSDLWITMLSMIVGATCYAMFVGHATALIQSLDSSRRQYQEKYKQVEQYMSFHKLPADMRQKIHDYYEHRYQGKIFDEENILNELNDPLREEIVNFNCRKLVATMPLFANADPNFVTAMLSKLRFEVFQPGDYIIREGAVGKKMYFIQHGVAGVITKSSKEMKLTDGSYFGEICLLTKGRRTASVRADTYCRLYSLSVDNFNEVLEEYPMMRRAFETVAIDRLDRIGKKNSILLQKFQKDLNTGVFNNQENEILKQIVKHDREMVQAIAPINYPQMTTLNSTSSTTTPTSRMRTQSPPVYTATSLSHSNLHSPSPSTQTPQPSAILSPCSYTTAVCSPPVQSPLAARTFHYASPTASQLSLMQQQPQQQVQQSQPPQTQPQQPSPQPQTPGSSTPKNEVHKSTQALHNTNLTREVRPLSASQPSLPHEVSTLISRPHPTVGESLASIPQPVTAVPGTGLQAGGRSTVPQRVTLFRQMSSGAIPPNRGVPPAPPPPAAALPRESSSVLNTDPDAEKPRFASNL
Kind of data set: Inhibition of RFP-fused human HCN1 transfected in HEK-293T cells at 100 uM at holding potential of -110 mV under dark condition by whole cell patch clamp electrophysiology. Type of data set: cell-based. In short, it runs like this:
(§3)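 RFP-hHCN1 transiently expressed in HEK293T; whole-cell patch clamp at room temperature, 5 kHz sampling, 1 kHz filter. Steps to -110 mV (1.8 s) and +5 mV (0.5 s) every 5.5 s from -20 mV holding. Compound added to extracellular solution by perfusion, either in the dark, pre-illuminated (395 nm 0.5 mW/mm2, or 440 nm 1 mW/mm2 for 1 min) or illuminated during perfusion. Fractional block = current reduction/control current; mean ± SEM.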

Data set [12] relates to Neuron. Kind of data set: Inhibition of HCN in mouse brain neuron assessed as reduction of hyperpolarization-activated current (Ih) at 30 to 100 uM at holding potential of -70 to -120 mV with UV light irradiation at 365 nm by whole cell patch clamp electrophysiology. Type of data set: tissue-based. The note with it: dose 30-100 µM. In short, it runs like this:
as §2

For data set [13], the target named is T1, Potassium/sodium hyperpolarization-activated cyclic nucleotide-gated channel 1 (Homo sapiens). Kind of data set: Inhibition of RFP-fused human HCN1 transfected in HEK-293T cells at 30 uM at holding potential of -110 mV with 0.5 mW/mm2 of UV light irradiation exposure at 395 nm by whole cell patch clamp electrophysiology. Type of data set: cell-based. The essentials: as §3

Data set [14] has the same target. Nature of the data set: Inhibition of RFP-fused human HCN1 transfected in HEK-293T cells at 30 uM at holding potential of -110 mV pre-exposed with 0.5 mW/mm2 of UV light irradiation at 395 nm by whole cell patch clamp electrophysiology. Type of data set: cell-based. The essentials:
as §3

For data set [15] the target is unchanged. Kind of data set: Inhibition of RFP-fused human HCN1 transfected in HEK-293T cells at 30 uM at holding potential of -110 mV with 1 mW/mm2 of blue light irradiation exposure at 440 nm by whole cell patch clamp electrophysiology relative to IVA. Type of data set: cell-based. The essentials: as §3
For data set [16] the target is unchanged. Nature of the data set: Inhibition of RFP-fused human HCN1 transfected in HEK-293T cells at 30 uM at holding potential of -110 mV pre-exposed with 0.5 mW/mm2 of UV light irradiation at 395 nm by whole cell patch clamp electrophysiology relative to IVA. Format: cell-based. In short, it runs like this: as §3
For data set [17] the target is unchanged. Kind of data set: Inhibition of RFP-fused human HCN1 transfected in HEK-293T cells at 100 uM at holding potential of -110 mV pre-exposed with 1 mW/mm2 of blue light irradiation at 440 nm by whole cell patch clamp electrophysiology relative to IVA. Format: cell-based. The essentials:
as §3

Data set [18] shares this target. Kind of data set: Inhibition of RFP-fused human HCN1 transfected in HEK-293T cells at 30 uM at holding potential of -110 mV with 0.5 mW/mm2 of UV light irradiation exposure at 395 nm by whole cell patch clamp electrophysiology relative to IVA. Format: cell-based. In short, it runs like this: as §3
Data set [19] has the same target. Nature of the data set: Inhibition of RFP-fused human HCN1 transfected in HEK-293T cells at 100 uM at holding potential of -110 mV with 1 mW/mm2 of blue light irradiation exposure at 440 nm by whole cell patch clamp electrophysiology relative to IVA. Format: cell-based. In short, it runs like this:
as §3

Data set [20] has the same target. Nature of the data set: Inhibition of RFP-fused human HCN1 transfected in HEK-293T cells at 100 uM at holding potential of -110 mV under UV light exposure by whole cell patch clamp electrophysiology. Format: cell-based. In short, it runs like this: as §3
Data set [21] relates to Neuron. Nature of the data set: Inhibition of HCN in mouse brain neuron assessed as reduction of hyperpolarization-activated current (Ih) at 100 uM at holding potential of -70 to -120 mV with UV light irradiation at 365 nm by whole cell patch clamp electrophysiology. Type of data set: tissue-based. The essentials: as §2

We go through five molecules from ChEMBL document CHEMBL5608236, “A Photoactivatable Version of Ivabradine Enables Light-Induced Block of HCN Current In Vivo” (J Med Chem, 2024).

Activity calls are given as the source filed them. The calls are words filed in the database; no cut-off is given here.

The solubility is the dissolved amount per volume that the medium holds. For the molecule `COc1cc2c(cc1OC)CC(=O)N(CCC[N+](C)(Cc1ccc3ccc(O)c(Br)c3n1)C[C@H]1Cc3cc(OC)c(OC)cc31)CC2.CS(=O)(=O)[O-]` (stereo not given in full), the Activity in data set [1] is 0.091; in data set [2] it was 0.051; in the data set on HEK-293T, “Non-Toxic”; in data set [6], 0.041. For the same molecule, the “inhibition (INH)” value is listed as 51% in data set [3] and 49% in data set [4]. Besides, the Drug uptake result in [5] and in data set [8] was “Active” throughout. In addition, the solubility in [7] was 550 µM.

Consider `COc1cc2c(cc1OC)CC(=O)N(CCC[N+](C)(Cc1ccc3ccc(O)c(Br)c3n1)C[C@H]1Cc3cc(OC)c(OC)cc31)CC2.[OH-]` (stereo not given in full), for which the Activity in data set [1] is recorded as 0.073; in data set [2], 0.062; in data set [6] it was 0.034. Further, the results for the “inhibition (INH)” value in [3] and in [4] were 49% and 51%, respectively. For the same molecule, the Stability entry in data set [9] is “Stable”. In data set [7], this molecule returned a solubility of 430 µM.

The inhibition is how much of the control response was suppressed. With `COc1cc2c(cc1OC)CC(=O)N(CCCN(C)C[C@H]1Cc3cc(OC)c(OC)cc31)CC2`, in the data set on Neuron [10], the inhibition result is “Active”.

For the molecule `COc1cc2c(cc1OC)CC(=O)N(CCC[N+](C)(Cc1ccc3ccc(O)c(Br)c3n1)C[C@H]1Cc3cc(OC)c(OC)cc31)CC2` (stereo not given in full), the inhibition result in data set [11] is “inactive”. The inhibition entry (in the data set on Neuron [12]; in data set [13]; in data set [14]) was “Active” throughout. The inhibition was 65% in [15]; 95% in [16]; 85% in data set [17]; 85% in data set [18]; 85% in data set [19].

As to `OCc1ccc2ccc(O)c(Br)c2n1`, the inhibition result (in data set [11]; in data set [20]; with Neuron [21]) was “inactive” throughout. Further, in the data set with HEK-293T, the Activity result is on record as “Non-Toxic”.
